# Assay results reported in ChEMBL document CHEMBL1932986, “Synthesis and in vitro antimycobacterial activity of compounds derived from (R)- and (S)-2-amino-1-butanol - The crucial role of the configuration” (Eur J Med Chem, 2012).
# Activity calls are given as the source filed them. No cut-off for these calls is given here.
# Legend:
# Priestia megaterium [1] = assay: Antibacterial activity against Bacillus megaterium NRRL 1353895 at 2 mg/ml after 24 hrs by agar diffusion test; format: functional, organism-based
# Method in brief: (§1)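 Agar diffusion: wells in agar filled with […] DMSO solution of compound at various concentrations; diameter of clear zone around application point measured. Bacteria grown 24 h at 37 °C on nutrient agar. Compounds first screened at 50 mg/ml; those active then tested at lower concentrations. Bracketed value = lowest concentration (mg/ml) giving zone >11 mm, reported only if activity retained at ≤1.25 mg/ml.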
# Bacillus [2] = assay: Antibacterial activity against Bacillus idosus B 241 at 2 mg/ml after 24 hrs by agar diffusion test; format: functional, organism-based; method in brief: as §1
# Micrococcus luteus [3] = assay: Antibacterial activity against Sarcina lutea ATCC 9341 at 2 mg/ml after 24 hrs by agar diffusion test; format: functional, organism-based; method in brief: as §1
# Micrococcus luteus [4] = assay: Antibacterial activity against Sarcina lutea ATCC 9341 at 50 mg/ml after 24 hrs by agar diffusion test; format: functional; conditions: for zone of inhibition at 50000 µg/mL: ATCC 9341, 24 h, read-out: DIZ
# Method in brief: (§2)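 Agar diffusion: bacteria grown 24 h at 37 °C on nutrient agar. Wells in the agar are filled with […] of compound solution in DMSO at various concentrations. The diameter of the clear zone around the application point is measured. Bracketed values give the lowest concentration (mg/ml) that produces a zone >11 mm. A first screen is run at 50 mg/ml.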
# Bacillus subtilis [5] = assay: Antibacterial activity against Bacillus subtilis ATCC 6633 at 50 mg/ml after 24 hrs by agar diffusion test; format: functional; conditions: for zone of inhibition at 50000 µg/mL: ATCC 6633, 24 h, read-out: DIZ; method in brief: as §1
# Micrococcus luteus [6] = assay: Antibacterial activity against Micrococcus luteus ATCC 9631 at 50 mg/ml after 24 hrs by agar diffusion test; format: functional; conditions: for zone of inhibition at 50000 µg/mL: ATCC 9631, 24 h, read-out: DIZ; method in brief: as §1
# Staphylococcus aureus [7] = assay: Antibacterial activity against Staphylococcus aureus NRRL B 313 at 2 mg/ml after 24 hrs by agar diffusion test; format: functional, organism-based; method in brief: as §2
# Escherichia coli [8] = assay: Antibacterial activity against Escherichia coli ATCC 8739 at 2 mg/ml after 24 hrs by agar diffusion test; format: functional, organism-based; method in brief: as §1
# Saccharomyces cerevisiae [9] = assay: Antifungal activity against Saccharomyces cerevisiae ATCC 9763 at 2 mg/ml after 72 hrs by agar diffusion test; format: functional, organism-based
# Method in brief: (§3)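 Agar diffusion: yeasts grown on yeast peptone dextrose agar and fungi on potato dextrose agar. Wells are filled with […] of compound solution in DMSO at various concentrations, and the clear-zone diameter is measured. Bracketed values give the lowest concentration (mg/ml) that produces a zone >11 mm. A first screen is run at 50 mg/ml.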
# Saccharomyces cerevisiae [10] = assay: Antifungal activity against Saccharomyces cerevisiae ATCC 9763 at 50 mg/ml after 72 hrs by agar diffusion test; format: functional; conditions: for zone of inhibition at 50000 µg/mL: ATCC 9763, 72 h, read-out: DIZ; method in brief: as §3
# Bacillus mycoides [11] = assay: Antibacterial activity against Bacillus mycoides DSMZ 274 at 50 mg/ml after 24 hrs by agar diffusion test; format: functional; conditions: for zone of inhibition at 50000 µg/mL: DSMZ 274, 24 h, read-out: DIZ; method in brief: as §1
# Acinetobacter johnsonii [12] = assay: Antibacterial activity against Acinetobacter johnsonii ATCC 17909 at 2 mg/ml after 24 hrs by agar diffusion test; format: functional; method in brief: as §1
# Candida tropicalis [13] = assay: Antifungal activity against Candida tropicalis ATCC 20336 at 50 mg/ml after 72 hrs by agar diffusion test; format: functional; conditions: for zone of inhibition at 50000 µg/mL: ATCC 20336, 72 h, read-out: DIZ; method in brief: as §3
# Staphylococcus aureus [14] = assay: Antibacterial activity against Staphylococcus aureus NRRL B 313 at 50 mg/ml after 24 hrs by agar diffusion test; format: functional; conditions: for zone of inhibition at 50000 µg/mL: NRRL B 313, 24 h, read-out: DIZ; method in brief: as §2
# Priestia megaterium [15] = assay: Antibacterial activity against Bacillus megaterium NRRL 1353895 at 50 mg/ml after 24 hrs by agar diffusion test; format: functional; conditions: for zone of inhibition at 50000 µg/mL: NRRL 1353895, 24 h, read-out: DIZ; method in brief: as §1
# Escherichia coli [16] = assay: Antibacterial activity against Escherichia coli ATCC 8739 at 50 mg/ml after 24 hrs by agar diffusion test; format: functional; method in brief: as §1
# Penicillium chrysogenum [17] = assay: Antifungal activity against Penicillium chrysogenum CECT 2802 at 2 mg/ml after 72 hrs by agar diffusion test; format: functional, organism-based; method in brief: as §3
# Bacillus cereus [18] = assay: Antibacterial activity against Bacillus cereus ATCC 11778 at 50 mg/ml after 24 hrs by agar diffusion test; format: functional; conditions: for zone of inhibition at 50000 µg/mL: ATCC 11778, 24 h, read-out: DIZ; method in brief: as §1
# Bacillus mycoides [19] = assay: Antibacterial activity against Bacillus mycoides DSMZ 274 at 2 mg/ml after 24 hrs by agar diffusion test; format: functional, organism-based; method in brief: as §1
# Penicillium chrysogenum [20] = assay: Antifungal activity against Penicillium chrysogenum CECT 2802 at 50 mg/ml after 72 hrs by agar diffusion test; format: functional; method in brief: as §3
# [21] = system: Mycobacterium tuberculosis; assay: Antimycobacterial activity against Mycobacterium tuberculosis H37Rv after 45 days; format: functional
# Method in brief: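 Canetti proportion method. Compound in DMSO is added to Löwenstein–Jensen egg medium before coagulation (30 min, 85 °C), tested at three levels plus a lower one where needed. Tubes are inoculated with H37Rv at 10⁵ cells/ml and incubated 45 days at 37 °C. Colony counts versus drug-free control give percentage inhibition.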
# Bacillus [22] = assay: Antibacterial activity against Bacillus idosus B 241 at 50 mg/ml after 24 hrs by agar diffusion test; format: functional; conditions: for zone of inhibition at 50000 µg/mL: B 241, 24 h, read-out: DIZ; method in brief: as §1
# Candida tropicalis [23] = assay: Antifungal activity against Candida tropicalis ATCC 20336 at 2 mg/ml after 72 hrs by agar diffusion test; format: functional, organism-based; method in brief: as §3
# Micrococcus luteus [24] = assay: Antibacterial activity against Micrococcus luteus ATCC 9631 at 2 mg/ml after 24 hrs by agar diffusion test; format: functional, organism-based; method in brief: as §1
# Acinetobacter johnsonii [25] = assay: Antibacterial activity against Acinetobacter johnsonii ATCC 17909 at 50 mg/ml after 24 hrs by agar diffusion test; format: functional; conditions: for zone of inhibition at 50000 µg/mL: ATCC 17909, 24 h, read-out: DIZ; method in brief: as §1
# Bacillus subtilis [26] = assay: Antibacterial activity against Bacillus subtilis ATCC 6633 at 2 mg/ml after 24 hrs by agar diffusion test; format: functional, organism-based; method in brief: as §1
# Bacillus cereus [27] = assay: Antibacterial activity against Bacillus cereus ATCC 11778 at 2 mg/ml after 24 hrs by agar diffusion test; format: functional, organism-based; method in brief: as §1
# [28] = Selectivity index, ratio of IC50 for human HEK293T cells to MIC for Mycobacterium tuberculosis H37Rv; format: functional, HEK-293T
# [29] = Solubility of the compound in deionized water; format: physicochemical
# [30] = system: Mycobacterium tuberculosis; assay: Ratio of ethambutol dihydrochloride MIC to compound MIC for Mycobacterium tuberculosis H37Rv; format: functional
# HEK-293T = assay: Cytotoxicity against human HEK293T cells after 72 hrs by MTT assay; format: cell-based
# Method in brief: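 293T cells in RPMI-1640 with 10% heat-inactivated FCS and 2 mM L-glutamine, 37 °C, 5% CO2. Cells seeded at 3.5 × 10⁵ cells/ml, grown 24 h, then exposed 72 h to DMSO-diluted compounds (final solvent ≤0.5%), ≥8 wells per concentration. MTT added 4 h, formazan dissolved in 5% HCOOH/2-propanol, absorbance read at 580 nm. IC50 obtained by sigmoidal nonlinear regression against untreated control.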
SMILES,diameter of the inhibition zone (DIZ) (Micrococcus luteus [4]),diameter of the inhibition zone (DIZ) (Bacillus subtilis [5]),diameter of the inhibition zone (DIZ) (Micrococcus luteus [6]),diameter of the inhibition zone (DIZ) (Saccharomyces cerevisiae [10]),diameter of the inhibition zone (DIZ) (Bacillus mycoides [11]),diameter of the inhibition zone (DIZ) (Candida tropicalis [13]),diameter of the inhibition zone (DIZ) (Staphylococcus aureus [14]),diameter of the inhibition zone (DIZ) (Priestia megaterium [15]),diameter of the inhibition zone (DIZ) (Bacillus cereus [18]),diameter of the inhibition zone (DIZ) (Penicillium chrysogenum [20]),MIC [21] [µM],diameter of the inhibition zone (DIZ) (Bacillus [22]),diameter of the inhibition zone (DIZ) (Acinetobacter johnsonii [25]),Selectivity Index [28],solubility [29] [µg/mL],diameter of the inhibition zone (DIZ) (Escherichia coli [16]),Ratio [30],IC50 (HEK-293T) [µM],further results
CC[C@H](CO)N1C(=O)c2ccccc2C1=O,inactive,inactive,inactive,inactive,inactive,inactive,inactive,inactive,inactive,inactive,> 22.8,inactive,inactive,–,–,–,–,–,"diameter of the inhibition zone (DIZ) (Priestia megaterium [1]): inactive; diameter of the inhibition zone (DIZ) (Bacillus [2]): inactive; diameter of the inhibition zone (DIZ) (Micrococcus luteus [3]): inactive; diameter of the inhibition zone (DIZ) (Staphylococcus aureus [7]): inactive; diameter of the inhibition zone (DIZ) (Escherichia coli [8]): inactive; diameter of the inhibition zone (DIZ) (Saccharomyces cerevisiae [9]): inactive; diameter of the inhibition zone (DIZ) (Acinetobacter johnsonii [12]): inactive; zone of inhibition at 50000 µg/mL (Escherichia coli [16]; ATCC 8739, 24 h, read-out: DIZ): 11 mm; diameter of the inhibition zone (DIZ) (Penicillium chrysogenum [17]): inactive; diameter of the inhibition zone (DIZ) (Bacillus mycoides [19]): inactive; diameter of the inhibition zone (DIZ) (Candida tropicalis [23]): inactive; diameter of the inhibition zone (DIZ) (Micrococcus luteus [24]): inactive; diameter of the inhibition zone (DIZ) (Bacillus subtilis [26]): inactive; diameter of the inhibition zone (DIZ) (Bacillus cereus [27]): inactive"
CC[C@H](CO)NC(=O)c1ccccc1C(=O)N[C@H](CC)CO,inactive,inactive,inactive,inactive,inactive,inactive,inactive,inactive,inactive,inactive,0.65,inactive,inactive,375.4,46000,inactive,5,244,–
CC[C@H](COC(C)=O)NC(c1ccccc1)(c1ccccc1)c1ccccc1,inactive,–,inactive,inactive,inactive,inactive,inactive,inactive,inactive,inactive,13.4,inactive,inactive,8.5,< 1000,inactive,–,114,zone of inhibition at 50000 µg/mL (Bacillus subtilis [5]): 13 mm
CC[C@H](CO)NP(=O)(c1ccccc1)c1ccccc1,–,–,–,–,–,–,–,–,–,–,0.69,–,–,224.6,< 1000,inactive,5,155,zone of inhibition at 50000 µg/mL (Micrococcus luteus [4]): 18 mm; zone of inhibition at 50000 µg/mL (Bacillus subtilis [5]): 18 mm; zone of inhibition at 50000 µg/mL (Micrococcus luteus [6]): 15 mm; zone of inhibition at 50000 µg/mL (Saccharomyces cerevisiae [10]): 16 mm; zone of inhibition at 50000 µg/mL (Bacillus mycoides [11]): 15 mm; zone of inhibition at 50000 µg/mL (Candida tropicalis [13]): 22 mm; zone of inhibition at 50000 µg/mL (Staphylococcus aureus [14]): 18 mm; zone of inhibition at 50000 µg/mL (Priestia megaterium [15]): 16 mm; zone of inhibition at 50000 µg/mL (Bacillus cereus [18]): 15 mm; zone of inhibition at 50000 µg/mL (Bacillus [22]): 15 mm; zone of inhibition at 50000 µg/mL (Acinetobacter johnsonii [25]): 17 mm
CC[C@H](CO)NC(=O)c1ccc(N(C)C)cc1,inactive,inactive,inactive,inactive,inactive,inactive,inactive,inactive,inactive,inactive,8.46,inactive,inactive,20.5,1500,inactive,–,173,–
CCNC(=O)N[C@H](CC)CO,inactive,inactive,inactive,inactive,inactive,inactive,inactive,inactive,inactive,inactive,1.25,inactive,inactive,91.2,215000,inactive,5,114,–
CC[C@H](CO)N1Cc2ccccc2C1=O,inactive,inactive,inactive,inactive,inactive,inactive,inactive,inactive,inactive,inactive,0.97,inactive,inactive,91.8,1000,inactive,5,89,–
CC[C@H](CO)NC(=O)c1ccccc1O,–,inactive,–,–,–,–,–,–,–,inactive,0.96,–,–,267.7,2000,inactive,5,257,zone of inhibition at 50000 µg/mL (Micrococcus luteus [4]): 13 mm; zone of inhibition at 50000 µg/mL (Micrococcus luteus [6]): 11 mm; zone of inhibition at 50000 µg/mL (Saccharomyces cerevisiae [10]): 15 mm; zone of inhibition at 50000 µg/mL (Bacillus mycoides [11]): 12 mm; zone of inhibition at 50000 µg/mL (Candida tropicalis [13]): 13 mm; zone of inhibition at 50000 µg/mL (Staphylococcus aureus [14]): 11 mm; zone of inhibition at 50000 µg/mL (Priestia megaterium [15]): 13 mm; zone of inhibition at 50000 µg/mL (Bacillus cereus [18]): 11 mm; zone of inhibition at 50000 µg/mL (Bacillus [22]): 11 mm; zone of inhibition at 50000 µg/mL (Acinetobacter johnsonii [25]): 13 mm
